TROY NFkB inh: inhibitors of TROY-dependent NF-kB signaling. AID 1347056. inhibition, % at 10 µM. Q293 LMP1-TROYcd NF-kB luciferase reporter, 4 h. 360,000 compounds, 0.98% hits;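 active means compounds whose plate-normalised and pattern-corrected inhibition of the luciferase reporter signal at the single screening dose is 50% or more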
EWS-Fli inh: inhibitors of EWS/Fli oncoprotein transcriptional activity | A673 NR0B1-luciferase reporter, viability-normalised | inhibition, % at 12.6 µM | 350,000 compounds, 0.67% hits | AID 651661;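 active means mean inhibition of at least 50% after viability correction, with every replicate also passing that limit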;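 further: firefly luciferase signal divided by Alamar Blue viability fluorescence both relative to DMSO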
Xi reactivation: reactivates the inactive X chromosome in mouse fibroblasts. 360,000 compounds, 0.055% hits. XiGFP mouse fibroblasts, % GFP-positive cells imaging, 3 d; cells co-treated with 5-aza-dC sensitizer; scaled so ellipticine positive control = 100%. activation, % at 7.58 µM;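 active means mean normalized replicate activation at least 10% and every replicate at or above 10%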;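 further: 0% = median of on-plate neutral control wells and 100% = ellipticine 6 µM median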
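System: XiGFP fibroblasts, SV40-immortalized. Medium: DMEM plus 5-aza-dC sensitizer. Doses: single point. Timing: 3 d treatment, 15 min room-temperature fixation. Control set: ellipticine 6 µM.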
FN deposition inh: fibronectin deposition inhibition | AID 743247 | 350,000 compounds, 0.086% hits | AH1F fibroblasts, Alexa488-fibronectin deposition fluorescence, overnight | inhibition, % at 12.6 µM;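 active means mean inhibition across replicates of 30% or more, regardless of how many single replicates reach that level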;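 further: positive control wells lacked labelled fibronectin entirely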
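Assay system: AH1F fibroblasts assembling fluorescent fibronectin matrix; Amount: 10000 AH1F cells per well; Buffer or medium: DMEM, 2% serum; Probe or stimulus: Alexa488-fibronectin, 24 nM final in well; Doses: single compound dose, delivered by pin transfer; Incubation: 1 h adhesion, overnight exposure; Measured by: fluorescence 485/525 nm; Read-out: fibronectin deposition inhibition.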
TWEAK-Fn14 inh: TWEAK-Fn14 signaling inhibition; TWEAK-stimulated Fn14 reporter cells, luciferase luminescence, 8 h; inhibition, % at 10 µM; 360,000 compounds, 2% hits; AID 1159606; in the data active means inhibition above about 50%
LGR2 inh: blocks bursicon-induced cAMP signaling via Drosophila LGR2; HEK293 LGR2, CRE-luciferase, bursicon-stimulated, 4 h; inhibition, % at 9.99 µM; 380,000 compounds, 0.35% hits;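 active means drop in luminescence signal, shown as inhibition above about 50% in the replicate tests, limit read from the data, passing the limit was not always enough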;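 further: agonist challenge used bursicon conditioned medium at about half maximal strength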
Active calls of the source: *; x = no result shown. This is a sample that favours compounds with a hit; in the whole collection about 2.3% have one here.

SMILES | TROY NFkB inh | EWS-Fli inh | Xi reactivation | FN deposition inh | TWEAK-Fn14 inh | LGR2 inh
Cc1nc(-c2cccs2)sc1C(=O)O | -15.1 | -6.5 | -0.1 | 2.0 | -4.1 | 2.9
O=c1c(=NNc2ccccc2Cl)c(=O)c2ccccc12 | 66.7* | 7.1 | x | x | 97.6* | 15.6
COc1ccccc1NC(=O)Nc1ccccc1N1CCOCC1 | 12.3 | -18.9 | 0.0 | 0.5 | 61.1* | 2.1
Cc1c(C(=O)N2CCN(Cc3ccc4c(c3)OCO4)CC2)sc2ncnc(N3CCN(c4ccccc4)CC3)c12 | 53.2* | 20.3 | 0.1 | -2.2 | 87.4* | 35.7
CCc1cccc(NC(=O)Cn2cc(C=O)c3ccccc32)c1 | 17.9 | 16.5 | -0.1 | -1.2 | 71.5* | 5.4
O=C(O)c1ccc(N/N=C/c2ccc(-c3ccccc3Cl)o2)cc1 | 14.1 | -50.1 | -0.6 | -4.3 | 51.4* | -27.0
CCCN1C[C@H](C)[C@H](OC)CN(C)C(=O)c2cc(NC(=O)Nc3c(C)noc3C)ccc2OC[C@H]1C | x | -5.6 | -0.3 | -15.1 | x | 5.9
COc1ccc(Nc2ncc(C(=O)N3CCN(c4ccc(F)cc4)CC3)c3ccccc23)cc1 | 22.6 | x | x | -9.0 | 53.5* | x
Cc1ccc2nc(N(CCCN(C)C)C(=O)c3sc4ccccc4c3Cl)sc2c1 | 50.4* | x | x | x | 73.3* | 7.4
c1ccc2c(c1)Nc1cc3ccccc3cc1S2 | -43.3 | -91.3 | 0.0 | -7.5 | -20.5 | 4.6
CC[n+]1c(/C=C/C=C/N(C(C)=O)c2ccccc2)sc2cc(OC)ccc21 | x | 44.3 | 51.6* | -16.7 | x | x
O=C(Cc1c(Cl)cccc1Cl)Nc1cccc(S(=O)(=O)N2CCOCC2)c1 | -5.4 | 6.1 | 0.2 | 10.0 | -30.0 | 4.1
O=C(CCCC(=O)N1CCN(c2ccccc2F)CC1)N1CCN(c2ccccc2F)CC1 | 38.9 | x | x | x | 30.9 | x
Clc1ccc(Nc2nnc(-c3ccc4c(c3)OCO4)o2)cc1 | x | -94.9 | 0.0 | 0.2 | x | -49.7
Cc1ccc2[nH]c3c(N4CCN(Cc5ccccc5)CC4)ncnc3c2c1 | 54.8* | x | x | x | 103.2* | x
C[C@H](CO)N1C[C@H](C)[C@@H](CN(C)Cc2ccc(-c3ccccc3)cc2)Oc2ccc(NC(=O)Nc3ccc4c(c3)OCO4)cc2CC1=O | x | 2.8 | 0.1 | x | x | 21.6
C[C@@H]1CN([C@H](C)CO)C(=O)c2cc(NS(=O)(=O)c3cn(C)cn3)ccc2O[C@@H]1CN(C)C(=O)Nc1cccc2ccccc12 | x | 5.0 | 0.3 | -25.2 | x | 29.9
CN(C)c1ccc(-c2nn3c(-c4ccccc4Cl)nnc3s2)cc1 | -3.3 | x | x | x | -3.4 | x
c1ccc(-n2nnc3c(N4CCOCC4)ncnc32)cc1 | 43.3 | x | x | -0.8 | 86.9* | 83.4*
CC(=O)OCC1OC(n2ccc3ccccc32)C(OC(C)=O)C(OC(C)=O)C1OC(C)=O (stereo unspecified) | 4.4 | x | x | 12.6 | -2.1 | x
Cn1c(Oc2ccc(Cl)cc2)c(C=O)c2ccccc21 | 29.0 | x | x | x | 64.1* | x
C[C@@H]1CN([C@@H](C)CO)C(=O)c2cc(NC(=O)CCCN(C)C)ccc2O[C@H]1CN(C)S(=O)(=O)c1ccccc1 | x | 6.3 | -0.1 | x | x | -2.8
CCC(=O)Nc1cccc(C(=O)/C=C/c2cccs2)c1 | -35.3 | -34.2 | 0.2 | -4.6 | 39.7 | -33.6
O=C(c1cnccn1)N1CC(=O)N2[C@H](CO)[C@@H](c3ccc(/C=C/c4ccccc4)cc3)[C@@H]2C1 | x | -3.1 | 0.0 | 21.4 | x | -20.6
CN(C)c1ccc(/C=N/N=C2/NC(=O)/C(=C/c3ccc([N+](=O)[O-])cc3)S2)cc1 | 32.8 | x | x | 2.2 | 59.6* | x
SMILES | TROY NFkB inh | EWS-Fli inh | Xi reactivation | FN deposition inh | TWEAK-Fn14 inh | LGR2 inh
CCc1ccc(-c2csc(NC(=O)C3=NN(c4ccccc4)C(=O)CC3)n2)cc1 | 51.3* | x | 0.0 | -3.7 | 73.5* | -4.2
O=C(CSc1nc2ccccc2s1)NNC(=O)Nc1ccc(Cl)c(Cl)c1 | 0.3 | x | x | x | 0.4 | x
Oc1ccc(C=Nc2cccc3ccccc23)c(O)c1 | 53.1* | -13.0 | 0.3 | -4.1 | 53.3* | 7.2
CN(C)C(=O)[C@H]1[C@H](CO)[C@H]2Cn3c(ccc(-c4ccc(F)cc4)c3=O)[C@@H]1N2CCc1ccccc1 | x | 1.3 | 0.3 | x | x | 1.3
C[C@H](CO)N1C[C@H](C)[C@@H](CN(C)Cc2ccccc2)Oc2ccc(NC(=O)Nc3ccc(F)cc3)cc2CC1=O | x | 4.4 | 0.0 | x | x | -1.7
Cc1ccc(S(=O)(=O)Nc2ccc3c(c2)C(=O)N([C@@H](C)CO)C[C@@H](C)[C@@H](CN(C)Cc2ccc(C(=O)O)cc2)OCCCC[C@H](C)O3)cc1 | x | -16.2 | 0.0 | -8.9 | x | -8.4
CCN(CC)CCOC(=O)c1ccc(NC(=O)/C=C/c2cccs2)cc1 | 74.2* | 6.8 | 0.1 | 4.7 | 63.7* | -12.4
OC[C@@H]1[C@@H](c2ccc(Cl)cc2)C(c2ccccc2)=NN1c1ccccc1 | 4.4 | 1.4 | 0.1 | 0.1 | 21.7 | 11.5
COc1ccc(CN(C)C[C@@H]2OCCCC[C@H](C)Oc3ccc(NC(=O)Nc4cccc5ccccc45)cc3C(=O)N([C@@H](C)CO)C[C@@H]2C)cc1 | x | 65.2* | 0.0 | x | x | 6.4
O=C(Nc1ccc(N2CCOCC2)cc1)c1ccc2nc(-c3ccco3)c(-c3ccco3)nc2c1 | 1.9 | x | x | x | 7.6 | x
CCc1ccc2oc(-c3cc(N)ccc3O)nc2c1 | 44.9 | x | x | x | 40.4 | x
C[C@@H]1CN([C@H](C)CO)C(=O)Cc2cc(NS(=O)(=O)c3ccc(F)cc3)ccc2O[C@@H]1CN(C)S(=O)(=O)c1cn(C)cn1 | x | 2.4 | -0.4 | x | x | 4.3
O[C@H]1CN(CC2CCCCC2)[C@@H](c2ccc(Cl)cc2)C[C@@H]1n1cc(C2CC2)nn1 | 51.8* | 16.4 | 0.8 | x | 29.6 | 9.9
CC(C)c1ccc(-c2nc3ccccc3s2)cc1 | 95.6* | 88.9* | 0.0 | 2.9 | 106.8* | 100.1*
Cc1ccc(NS(=O)(=O)c2ccc(Cl)c(NC(=S)NC(=O)C3CCCCC3)c2)cc1Cl | 36.5 | x | 0.1 | 1.6 | 65.2* | 2.6
Cc1nnc(N/N=C/c2ccc(Br)cc2)n1N | -23.6 | -13.4 | 0.0 | -0.4 | -0.1 | -8.8
CCc1ccc(C(=O)NC(=S)Nc2ccc(N3CCOCC3)cc2)cc1 | 52.6* | -14.0 | 0.0 | -1.0 | 21.6 | -14.3
Cc1cc(C)n(-c2nc(N(c3ccccc3)c3ccccc3)nc(-n3nc(C)cc3C)n2)n1 | 9.8 | x | x | x | 106.1* | x
Cc1ccc(OCc2nc(C#N)c(N3CCN(Cc4ccccc4)CC3)o2)cc1 | -8.3 | x | x | -2.3 | 102.8* | x
COc1cccc(S(=O)(=O)Nc2ccc3c(c2)OC[C@H](C)NC[C@@H](C)[C@@H](OC)CN(C)C3=O)c1 | x | -2.1 | 0.0 | 1.1 | x | 14.5
C[C@H](NC(=O)C[C@@H]1CC[C@@H](NC(=O)c2cccnc2)[C@H](CO)O1)c1ccccc1 | x | -3.0 | 0.1 | 3.2 | x | 7.5
O=C(Cc1nnc(NC(=O)c2ccccc2)s1)N/N=C\c1ccc(O)c(O)c1 | -9.4 | 10.7 | 0.1 | -0.1 | 7.8 | -22.7
